This note sets out measurements from ChEMBL document CHEMBL3526004, “Interaction of silymarin flavonolignans with organic anion-transporting polypeptides” (Drug Metab Dispos, 2013).

The target in data set [1] is T1, Solute carrier organic anion transporter family member 2B1 (Homo sapiens, UniProt O94956).
T1 sequence (O94956 whole entry): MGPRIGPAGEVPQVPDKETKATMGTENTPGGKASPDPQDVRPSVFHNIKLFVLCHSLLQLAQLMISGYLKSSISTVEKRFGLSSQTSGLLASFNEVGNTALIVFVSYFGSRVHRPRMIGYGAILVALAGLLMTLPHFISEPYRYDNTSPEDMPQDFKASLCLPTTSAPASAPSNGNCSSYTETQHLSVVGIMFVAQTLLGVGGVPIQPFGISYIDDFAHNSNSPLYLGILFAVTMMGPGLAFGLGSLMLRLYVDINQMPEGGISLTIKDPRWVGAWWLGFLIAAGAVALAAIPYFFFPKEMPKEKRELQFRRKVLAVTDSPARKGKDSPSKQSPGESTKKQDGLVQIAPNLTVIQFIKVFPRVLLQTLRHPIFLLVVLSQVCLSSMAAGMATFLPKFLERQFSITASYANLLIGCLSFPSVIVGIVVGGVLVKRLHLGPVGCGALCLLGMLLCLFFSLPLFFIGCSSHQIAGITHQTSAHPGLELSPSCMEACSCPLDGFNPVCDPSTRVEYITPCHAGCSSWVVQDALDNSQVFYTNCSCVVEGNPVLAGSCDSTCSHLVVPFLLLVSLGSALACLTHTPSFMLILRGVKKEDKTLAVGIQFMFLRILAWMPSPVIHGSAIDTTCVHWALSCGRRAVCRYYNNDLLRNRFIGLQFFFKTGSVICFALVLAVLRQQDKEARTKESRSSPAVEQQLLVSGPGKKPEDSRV
As to the kind of experiment: Inhibition of OATP2B1 (unknown origin) expressed in MDCK2 cells assessed as reduction of [3H]estrone-3-sulfate uptake at 10 uM after 3 mins by beta-counting. The class given is ADME, cell-based. Conditions: mdck-ii, 0.05 h; call rule not given here. The method, boiled down:
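Confluent cells were washed in PBS, then given 1 µM [3H]-E2 17G (OATP1B1, OATP1B3 HEK293) or 1 µM [3H]-E1S (OATP2B1 MDCKII) with 10 µM compound in HBSS pH 7.4 for 3 min at 37°C. Uptake into mock or parental cells was subtracted after protein normalization. Results are % vehicle, mean ± SD of at least three experiments in triplicate.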

Data set [2] in a line: Protein binding in rat. In kind it is ADME, organism-based. Conditions: in vivo, read-out: PB (converted).
A short description of data set [3]: Unbound fraction in human plasma. The class given is ADME, cell-free.
The nature of data set [4]: Ratio of fCmax in portal vein of patient with chronic noncirrhotic HCV infection at 140 mg to IC50 for OATP2B1 (unknown origin) expressed in HEK293 cells. Also noted: species or system Homo sapiens.
A short description of data set [5]: Cmax at steady state in patient with chronic HCV infection at 140 mg administered 3 times per day. In kind it is ADME, organism-based. Set-up: dose 140 mg. Conditions: human, in vivo.
Data set [6] has as its target T2, Solute carrier organic anion transporter family member 1B3 (Homo sapiens, UniProt Q9NPD5).
T2 sequence (Q9NPD5 whole entry): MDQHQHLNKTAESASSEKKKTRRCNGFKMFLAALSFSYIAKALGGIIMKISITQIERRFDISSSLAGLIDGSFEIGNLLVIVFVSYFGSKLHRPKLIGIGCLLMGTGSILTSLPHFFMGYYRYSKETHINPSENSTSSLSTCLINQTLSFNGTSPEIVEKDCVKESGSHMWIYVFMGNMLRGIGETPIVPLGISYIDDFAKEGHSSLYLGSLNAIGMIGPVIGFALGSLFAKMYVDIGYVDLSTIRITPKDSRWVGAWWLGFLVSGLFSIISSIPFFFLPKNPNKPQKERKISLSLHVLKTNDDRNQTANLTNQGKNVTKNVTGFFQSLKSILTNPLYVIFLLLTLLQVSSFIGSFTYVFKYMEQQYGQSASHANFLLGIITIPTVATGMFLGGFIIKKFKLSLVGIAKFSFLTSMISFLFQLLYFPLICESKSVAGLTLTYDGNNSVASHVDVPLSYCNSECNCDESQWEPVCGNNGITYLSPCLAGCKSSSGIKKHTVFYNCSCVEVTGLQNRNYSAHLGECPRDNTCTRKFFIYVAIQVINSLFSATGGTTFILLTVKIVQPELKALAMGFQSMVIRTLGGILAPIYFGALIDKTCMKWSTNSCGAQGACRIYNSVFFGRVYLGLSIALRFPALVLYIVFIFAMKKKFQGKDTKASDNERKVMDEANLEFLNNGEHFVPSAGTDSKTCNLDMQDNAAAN
The experiment in a line: Inhibition of OATP1B3 (unknown origin) expressed in HEK293 cells assessed as reduction of [3H]estradiol-17beta-glucuronide uptake after 3 mins by beta-counting in presence of OATP inhibitor BSP. The class given is ADME, cell-based. Conditions: hek293, 0.05 h.

Data set [7] can be described thus: Ratio of fCmax in portal vein of patient with chronic noncirrhotic HCV infection at 700 mg to IC50 for OATP1B3 (unknown origin) expressed in HEK293 cells. Set-up: species or system Homo sapiens.
Data set [8] in a line: Cmax in patient with chronic noncirrhotic HCV infection at 140 mg. The class given is ADME, organism-based. Set-up: dose 140 mg. Conditions: human, in vivo.
Data set [9] can be described thus: Ratio of fCmax in portal vein of patient with chronic noncirrhotic HCV infection at 140 mg to IC50 for OATP1B1 (unknown origin) expressed in HEK293 cells. Set-up: species or system Homo sapiens.

As a reminder, the Cmax is the peak of the concentration-time curve. In the case of `COc1cc([C@H]2Oc3cc([C@H]4Oc5cc(O)cc(O)c5C(=O)[C@@H]4O)ccc3O[C@@H]2CO)ccc1O` [SILYBIN A], the “inhibition (INH)” value in [1] is listed as “Active”; in [6] it was “Not Active”. The fraction unbound in data set [2] is 0.3; in data set [3] it was 0.05. The Ratio is 0.01 in [4], 0.08 in data set [7] and 0.004 in data set [9]. The Cmax amounted to 0.08 µM in data set [5] and 0.04 µg/mL in data set [8].

Regarding `COc1cc([C@@H]2Oc3cc([C@H]4Oc5cc(O)cc(O)c5C(=O)[C@@H]4O)ccc3O[C@H]2CO)ccc1O` [SILYBIN B], the “inhibition (INH)” value in data set [1] is “Active”; in data set [6] it was “Not Active”. The figures for the fraction unbound in [2] and in data set [3] were 0.3 and 0.05, respectively. Besides, the Ratio in data set [4] is on record as 0.16; in data set [7] it was 0.14; in [9], 0.02. The Cmax stood at 0.016 µM in [5] and 0.008 µg/mL in [8].
